Reference: publication PMC4764504 (Journal of medicinal chemistry, 2015)
Several values for one entry are separate records, joined by “and”; a condition that tells them apart may be missing. Equal values may be shown once.

Legend:
DBT glioma cells = assay: Competitive amino acid cell uptake assays; type: cell-based, mouse; details: 60 s, 37 °C
Procedure, shortened: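 Mouse DBT glioma cells were seeded at 1 × 10⁵ cells/well and grown 48 h in 10% FBS DMEM under 5% CO₂. Cells were washed twice in 37 °C buffer, then exposed for 60 s at 37 °C, pH 7.40, to the radiotracer. Buffers were Na phosphate-buffered saline or choline-substituted Na-free buffer. Controls had 10 mM sucrose; BCH was 10 mM. Cells were washed with ice-cold buffer, lysed in 0.2% SDS/0.2 M NaOH, γ-counted, and normalized to added activity and BCA protein. Values are % of control, triplicate × two plates.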

[1] = system: BALB/c Mice with Subcutaneous Flank DBT Tumors; assay: Whole body biodistribution in mice with subcutaneous DBT gliomas; type: in vivo, mouse; details: for biodistribution, tumor uptake: subcutaneous DBT tumor
Procedure, shortened: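 Male BALB/c mice carried subcutaneous flank DBT tumors (5 × 10⁵ cells) and were used at day 14. Under 1% isoflurane–oxygen, each received ~56 μCi (2.07 MBq) of ⁷⁶Br-labelled or 45 μCi (1.67 MBq) of ¹²³I-labelled test compound by tail vein in 0.9% saline. Mice were killed at 5 min, 30 min, 1, 3 and 24 h (n = 4 per time). Tissues were weighed and γ-counted with decay correction, giving % ID/g.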

[2] = system: mice with intracranial DBT gliomas; assay: Small animal PET/CT imaging in mice with intracranial DBT gliomas; type: in vivo, mouse; details: PET; for SUV tumor uptake: intracranial DBT tumor
Procedure, shortened: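 Four male BALB/c mice carried intracranial DBT gliomas (1 × 10⁴ cells, right mid-cerebrum) and were imaged 14 days after implantation. Under 1% isoflurane–oxygen, each received ~55 μCi (~2.04 MBq) of ⁷⁶Br-labelled test compound by tail vein in 0.9% saline. Imaging was dynamic PET/CT for 0–60 min, then 15-min static scans at 3 and 24 h. Read-out was SUV. Tumors were confirmed afterwards by H&E on fixed brains.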

[3] = 50–60 min (summed) after injection

## C[C@](N)(/C=C/[76Br])C(=O)O [[^76Br]5, (S)-amino-2-methyl-4-[^76Br]-bromo-3-(E)-butenoic acid]
DBT glioma cells; Na BCH condition (BCH 10 mM, system L inhibitor, sodium buffer)
  uptake relative to control: 43 ± 8.5%
DBT glioma cells; choline + BCH (sodium-free, Cho-BCH)
  uptake compared to sodium control: 25 ± 4.1%
DBT glioma cells; choline control (sodium-free, Cho-sucrose)
  uptake compared to the sodium control: 46 ± 10%
DBT glioma cells; in the presence of MeAIB (10 mM, system A inhibitor), sodium buffer
  uptake relative to the control: 56 ± 12%
[1]; 5 min after i.v. injection
  biodistribution, blood: 5.75 ± 0.44 % ID/g
  biodistribution, bone: 2.13 ± 0.43 % ID/g
  biodistribution, brain: 0.54 ± 0.04 % ID/g
  biodistribution, fat: 1.36 ± 0.38 % ID/g
  biodistribution, heart: 2.92 ± 0.29 % ID/g
  biodistribution, kidney: 47.50 ± 4.26 % ID/g
  biodistribution, liver (all): 4.57 ± 0.27 % ID/g
  biodistribution, lung: 6.20 ± 0.41 % ID/g
  biodistribution, muscle: 1.54 ± 0.18 % ID/g
  biodistribution, pancreas: 27.0 ± 7.2 % ID/g and 27.04 ± 7.15 % ID/g
  biodistribution, spleen: 8.20 ± 0.71 % ID/g
  biodistribution, tumor uptake: 2.5 ± 0.64 % ID/g and 2.52 ± 0.64 % ID/g
[1]; 30 min after i.v. injection
  biodistribution, blood: 1.66 ± 0.16 % ID/g
  biodistribution, bone: 1.95 ± 0.29 % ID/g
  biodistribution, brain: 0.42 ± 0.02 % ID/g
  biodistribution, fat: 0.85 ± 0.71 % ID/g
  biodistribution, heart: 2.21 ± 0.18 % ID/g
  biodistribution, kidney: 8.95 ± 0.91 % ID/g
  biodistribution, liver (all): 1.63 ± 0.33 % ID/g
  biodistribution, lung: 1.73 ± 0.16 % ID/g
  biodistribution, muscle: 1.75 ± 0.77 % ID/g
  biodistribution, pancreas: 24.35 ± 4.06 % ID/g
  biodistribution, spleen: 4.05 ± 0.55 % ID/g
  biodistribution, tumor uptake: 3.8 ± 0.95 % ID/g and 3.79 ± 0.95 % ID/g
[1]; 1 h after i.v. injection
  biodistribution, blood: 1.22 ± 0.19 % ID/g
  biodistribution, bone: 1.18 ± 0.64 % ID/g
  biodistribution, brain: 0.38 ± 0.04 % ID/g
  biodistribution, fat: 0.31 ± 0.20 % ID/g
  biodistribution, heart: 1.67 ± 0.27 % ID/g
  biodistribution, kidney: 5.49 ± 0.98 % ID/g
  biodistribution, liver (all): 1.03 ± 0.48 % ID/g
  biodistribution, lung: 1.15 ± 0.22 % ID/g
  biodistribution, muscle: 0.98 ± 0.12 % ID/g
  biodistribution, pancreas: 14.31 ± 8.12 % ID/g
  biodistribution, spleen: 2.30 ± 0.82 % ID/g
  biodistribution, tumor uptake: 3.7 ± 0.4 % ID/g and 3.72 ± 0.43 % ID/g
[1]; 3 h after i.v. injection
  biodistribution, blood: 0.87 ± 0.44 % ID/g
  biodistribution, bone: 0.46 ± 0.20 % ID/g
  biodistribution, brain: 0.31 ± 0.06 % ID/g
  biodistribution, fat: 0.17 ± 0.04 % ID/g
  biodistribution, heart: 0.67 ± 0.15 % ID/g
  biodistribution, kidney: 1.29 ± 0.43 % ID/g
  biodistribution, liver (all): 0.34 ± 0.09 % ID/g
  biodistribution, lung: 0.54 ± 0.07 % ID/g
  biodistribution, muscle: 0.4 ± 0.20 % ID/g
  biodistribution, pancreas: 2.48 ± 1.17 % ID/g
  biodistribution, spleen: 0.59 ± 0.21 % ID/g
  biodistribution, tumor uptake: 1.65 ± 0.40 % ID/g
[1]; 24 h after i.v. injection
  biodistribution, blood: 0.37 ± 0.04 % ID/g
  biodistribution, bone: 0.1 ± 0.04 % ID/g
  biodistribution, brain: 0.09 ± 0.01 % ID/g
  biodistribution, fat: 0.04 ± 0.01 % ID/g
  biodistribution, heart: 0.13 ± 0.02 % ID/g
  biodistribution, kidney: 0.23 ± 0.02 % ID/g
  biodistribution, liver (all): 0.1 ± 0.02 % ID/g
  biodistribution, lung: 0.27 ± 0.05 % ID/g
  biodistribution, muscle: 0.08 ± 0.01 % ID/g
  biodistribution, pancreas: 0.17 ± 0.02 % ID/g
  biodistribution, spleen: 0.18 ± 0.03 % ID/g
  biodistribution, tumor uptake: 0.25 ± 0.03 % ID/g
[1]; normal brain, through 3 h after injection
  brain uptake, fold higher than with [^123I]8: 2- to 3 fold
[1]; subcutaneous DBT tumors, around 30 min to an hour postinjection
  maximal tumor uptake: 3.7–3.8 % ID/g
[1]; thyroid, 5 min after i.v. injection
  biodistribution, thyroid: 3.60 ± 0.69 % ID/g
[1]; thyroid, 5 min after injection
  thyroid uptake: 3.6 ± 0.7 % ID/organ
[1]; thyroid, 30 min after i.v. injection
  biodistribution, thyroid: 1.63 ± 0.12 % ID/g
[1]; thyroid, 1 h after i.v. injection
  biodistribution, thyroid: 1.26 ± 0.18 % ID/g
[1]; thyroid, 3 h after i.v. injection
  biodistribution, thyroid: 0.53 ± 0.08 % ID/g
[1]; thyroid, 24 h after i.v. injection
  biodistribution, thyroid: 0.17 ± 0.06 % ID/g
[2]; [3]
  tumor/brain SUV ratio: 1.70 ± 0.26
  SUV tumor uptake: 0.63 ± 0.06
[2]; 3 h after injection
  tumor/brain SUV ratio: 2.67 ± 0.15
  SUV tumor uptake: 0.70 ± 0.13
[2]; 24 h after injection
  tumor/brain SUV ratio: 3.05 ± 0.30
